Our source for the inhibition, IC50 and Ratio values is ChEMBL document CHEMBL4265927, “Systematic variation of the benzoylhydrazine moiety of the GluN2A selective NMDA receptor antagonist TCN-201” (Eur J Med Chem, 2018).

Assay type in all cases: cell-based
The species entered for assay [1] is Homo sapiens. The experiment in a line: Negative allosteric modulation of GluN1a/GluN2A receptor (unknown origin) expressed in Xenopus laevis oocytes assessed as inhibition of (S)-glutamate/glycine-induced channel current at 200 nM at -70 mV holding potential in presence of 1 to 3 uM glycine by two electrode voltage clamp based electrophysiology assay. In short, it runs like this: (§1)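 Oocytes co-injected with 0.8 ng each of rat GluN1a and GluN2A cRNA were recorded by TEVC at room temperature in Mg2+-free Ba2+-Ringer, pH 7.4. Compound was fixed at 200 nM. Currents were evoked by (S)-glutamate with glycine at 1, 3, 10 and 30. There were 3 oocytes per glycine level. Mean inhibition was fitted linearly (y = a + b*x) to give intercept and slope.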
Background: In two-electrode clamp one electrode senses voltage and the other passes current.

Assay [2] is filed under the species Homo sapiens. The experiment in a line: Negative allosteric modulation of GluN1a/GluN2A receptor (unknown origin) expressed in Xenopus laevis oocytes assessed as inhibition of (S)-glutamate/glycine-induced channel current at 200 nM at -70 mV holding potential in presence of 30 uM glycine by two electrode voltage clamp based electrophysiology assay. In short, it runs like this:
as §1

Assay [3] in a line: Negative allosteric modulation of GluN1a/GluN2A receptor (unknown origin) expressed in Xenopus laevis oocytes assessed as inhibition of (S)-glutamate/glycine-induced channel current at -70 mV holding potential in presence of 10 uM glycine by two electrode voltage clamp based electrophysiology assay. As to conditions: Homo sapiens. In short, it runs like this:
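Rat wild-type GluN1a and GluN2A cRNA (0.8 ng each) injected into defolliculated oocytes. TEVC at room temperature in Mg2+-free Ba2+-Ringer (10 mM HEPES, 90 mM NaCl, 1 mM KCl, 1.5 mM BaCl2, pH 7.4). Compound was diluted from DMSO stock into (S)-glutamate/glycine agonist solution over a 1 nM–10 range. There were 5 oocytes per concentration. The logistic fit had minimal and maximal inhibition fixed at 0% and 100%.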

Assay [4] can be described thus: Negative allosteric modulation of GluN1a/GluN2B receptor (unknown origin) expressed in Xenopus laevis oocytes assessed as inhibition of (S)-glutamate/glycine-induced channel current at 10 uM at -70 mV holding potential by two electrode voltage clamp based electrophysiology assay. The settings on record: Homo sapiens. The method, boiled down:
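For selectivity, oocytes received 0.8 ng GluN1a plus 0.8 ng GluN2B rat cRNA. TEVC was at room temperature in Mg2+-free Ba2+-Ringer, pH 7.4, with (S)-glutamate/glycine stimulation. Compounds were at 10 µM, giving 0.1% DMSO in the test solution. There were 4–5 oocytes per compound.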

Assay [5] is described as follows: Negative allosteric modulation of GluN1a/GluN2A receptor (unknown origin) expressed in Xenopus laevis oocytes assessed as inhibition of (S)-glutamate/glycine-induced channel current at 200 nM at -70 mV holding potential in presence of 1 to 10 uM glycine by two electrode voltage clamp based electrophysiology assay. As to conditions: Homo sapiens. The method, boiled down: as §1

A short description of assay [6]: Negative allosteric modulation of GluN1a/GluN2A receptor (unknown origin) expressed in Xenopus laevis oocytes assessed as inhibition of (S)-glutamate/glycine-induced channel current at 200 nM at -70 mV holding potential in presence of 1 to 30 uM glycine by two electrode voltage clamp based electrophysiology assay. As to conditions: Homo sapiens. The method, boiled down:
as §1

Assay [7] can be described thus: Negative allosteric modulation of GluN1a/GluN2A receptor (unknown origin) expressed in Xenopus laevis oocytes assessed as inhibition of (S)-glutamate/glycine-induced channel current at -70 mV holding potential in presence of 3 uM glycine by two electrode voltage clamp based electrophysiology assay. The settings on record: Homo sapiens.
Assay [8] can be described thus: Negative allosteric modulation of GluN1a/GluN2A receptor (unknown origin) expressed in Xenopus laevis oocytes assessed as inhibition of (S)-glutamate/glycine-induced channel current at 500 nM at -70 mV holding potential by two electrode voltage clamp based electrophysiology assay relative to control TCN-201. The settings on record: Homo sapiens. In short, it runs like this:
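The screen ran on GluN1a/GluN2A oocytes (0.8 ng of each rat cRNA) by room-temperature TEVC in Mg2+-free Ba2+-Ringer, pH 7.4, with (S)-glutamate/glycine activation. Compounds were at 500 nM. Inhibition was normalized to that of the reference antagonist at 500 nM, tested in the same series of experiments. n is the number of independent oocytes.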

The source made the active and inactive calls. The calls are words filed in the database; no cut-off is given here.

What is called IC50 is the concentration needed to halve the response being measured. For the compound `O=C(NNC(=O)c1ccc(CNS(=O)(=O)c2ccc(F)c(Cl)c2)cc1)c1ccccc1`, the inhibition entry (in the assay filed under Homo sapiens [1]; in assay [4]) was “inactive” in each case. Also, the inhibition result (in the assay listed under Homo sapiens [2]; in assay [5]) was “Active” in each case. Besides, in assay [3], the IC50 was found to be 512 nM. As to `Cc1ncc(CNC(=O)c2cnc(CNS(=O)(=O)c3ccc(F)c(F)c3)c(C)n2)s1`, the inhibition result (in the assay listed under Homo sapiens [2]; in assay [6]; in assay [5]) was “Active” in each case. In addition, in assay [7], the half-maximal inhibitory concentration (IC50) was 198 nM. On to `O=C(NNC(=O)c1ccc[nH]1)c1ccc(CNS(=O)(=O)c2ccc(F)c(Cl)c2)cc1`, for which the Ratio in assay [8] is 1.2. In the case of `O=C(NNC(=O)c1cc2ccccc2[nH]1)c1ccc(CNS(=O)(=O)c2ccc(F)c(Cl)c2)cc1`, the Ratio in assay [8] was 1.28. For `O=C(NNC(=O)c1ccncn1)c1ccc(CNS(=O)(=O)c2ccc(F)c(Cl)c2)cc1`, in assay [8], the Ratio worked out at 0.92. Take `O=C(Cc1ccccc1)NNC(=O)c1ccc(CNS(=O)(=O)c2ccc(F)c(Cl)c2)cc1`: the Ratio in assay [8] turned out to be 0.64. In the case of `O=C(NNC(=O)c1ccco1)c1ccc(CNS(=O)(=O)c2ccc(F)c(Cl)c2)cc1`, in assay [8], the Ratio stood at 1.1. Regarding `O=C(NNC(=O)c1ccc2ccccc2c1)c1ccc(CNS(=O)(=O)c2ccc(F)c(Cl)c2)cc1`, the Ratio in assay [8] came to 0.44.

For `O=C(O)CCC(=O)NNC(=O)c1ccc(CNS(=O)(=O)c2ccc(F)c(Cl)c2)cc1`, the Ratio in assay [8] amounted to 0.3. Consider `O=C(NNC(=O)c1cccs1)c1ccc(CNS(=O)(=O)c2ccc(F)c(Cl)c2)cc1`, for which the inhibition result in assay [6] and in assay [5] was “Active” each time. Moreover, the IC50 in assay [3] is 198 nM. Moreover, the inhibition result in assay [4] is “inactive”. In assay [8], the Ratio was 1.35. Take `CC(C(O)c1ccc(O)cc1)N1CCC(Cc2ccccc2)CC1` (configuration not stated): the inhibition result in assay [4] was “inactive”. Consider `O=C(NNC(=O)c1c[nH]c2ccccc12)c1ccc(CNS(=O)(=O)c2ccc(F)c(Cl)c2)cc1`, for which the inhibition entry in assay [6] and in assay [5] was “Active” throughout. Further, in assay [3], the IC50 came out at 216 nM. For the same compound, the inhibition result in assay [4] is “inactive”. Also, the Ratio in assay [8] was determined as 1.33.

With `O=C(NNS(=O)(=O)c1ccccc1)c1ccc(CNS(=O)(=O)c2ccc(F)c(Cl)c2)cc1`, the Ratio in assay [8] was determined as 0.58. For `O=C(NNCc1ccccc1)c1ccc(CNS(=O)(=O)c2ccc(F)c(Cl)c2)cc1`, in assay [8], the Ratio was 0.73. Turning to `O=C(NNC(=O)c1cccs1)c1ccc(CNS(=O)(=O)c2cccc(Br)c2)cc1`, the inhibition result in assay [6] and in assay [5] was “Active” in each case. Besides, the IC50 in assay [3] came to 222 nM. Besides, the inhibition result in assay [4] was “inactive”. Take `O=C(NNC(=O)c1cc2ccccc2s1)c1ccc(CNS(=O)(=O)c2ccc(F)c(Cl)c2)cc1`: the Ratio in assay [8] was 0.58. Same read-out and setting: for `O=C(NNC(=O)N1CCOCC1)c1ccc(CNS(=O)(=O)c2ccc(F)c(Cl)c2)cc1` the value was 0.52.

On to `O=S(=O)(NCc1ccc(-c2nnc(-c3ccccc3)o2)cc1)c1ccc(F)c(Cl)c1`, for which the Ratio in assay [8] was 0.31. As to `O=C(NNC(=O)c1ccc(CNS(=O)(=O)c2cccc(Br)c2)cc1)c1ccccc1`, in assay [3], the IC50 was 204 nM.
